Data: ChEMBL document CHEMBL4825669, “Synthesis, Molecular Pharmacology, and Structure-Activity Relationships of 3-(Indanoyl)indoles as Selective Cannabinoid Type 2 Receptor Antagonists” (J Med Chem, 2021)

Tests used:
[1] = biological target: T1, Cannabinoid receptor 1 (Homo sapiens, UniProt P21554); experiment: Displacement of [3H]-CP55940 from human CB1 receptor expressed in CHO cells at 1 uM incubated for 90 mins by liquid scintillation spectrophotometry relative to control; type: cell-based
T1 sequence (P21554 whole entry): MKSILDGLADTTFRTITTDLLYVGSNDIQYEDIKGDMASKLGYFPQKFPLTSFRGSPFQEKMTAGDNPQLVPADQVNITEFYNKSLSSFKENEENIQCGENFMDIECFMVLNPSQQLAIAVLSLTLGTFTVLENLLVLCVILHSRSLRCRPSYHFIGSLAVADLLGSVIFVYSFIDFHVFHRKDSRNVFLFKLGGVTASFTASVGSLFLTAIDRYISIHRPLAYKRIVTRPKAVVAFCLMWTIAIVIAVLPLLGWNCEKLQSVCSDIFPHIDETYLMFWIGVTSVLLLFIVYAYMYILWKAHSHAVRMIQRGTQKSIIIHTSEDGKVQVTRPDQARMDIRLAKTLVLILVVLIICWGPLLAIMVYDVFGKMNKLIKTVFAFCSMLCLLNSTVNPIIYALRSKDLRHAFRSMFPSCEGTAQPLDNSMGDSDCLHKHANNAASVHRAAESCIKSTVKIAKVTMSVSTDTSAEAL
In short: (§1)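 Membrane protein was 100 μg for CHO-hCB1 and 50 μg for CHO-hCB2. Incubation 90 min at room temperature. Nonspecific binding set with 10 μM WIN-55,212-2. Stopped by GF/B filtration with three ice-cold washes, then liquid scintillation counting.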

[2] = biological target: T2, Cannabinoid receptor 2 (Homo sapiens, UniProt P34972); experiment: Displacement of [3H]-CP55940 from human CB2 receptor expressed in CHO cells at 1 uM incubated for 90 mins by liquid scintillation spectrophotometry relative to control; type: cell-based; in short: as §1
T2 sequence (P34972 whole entry): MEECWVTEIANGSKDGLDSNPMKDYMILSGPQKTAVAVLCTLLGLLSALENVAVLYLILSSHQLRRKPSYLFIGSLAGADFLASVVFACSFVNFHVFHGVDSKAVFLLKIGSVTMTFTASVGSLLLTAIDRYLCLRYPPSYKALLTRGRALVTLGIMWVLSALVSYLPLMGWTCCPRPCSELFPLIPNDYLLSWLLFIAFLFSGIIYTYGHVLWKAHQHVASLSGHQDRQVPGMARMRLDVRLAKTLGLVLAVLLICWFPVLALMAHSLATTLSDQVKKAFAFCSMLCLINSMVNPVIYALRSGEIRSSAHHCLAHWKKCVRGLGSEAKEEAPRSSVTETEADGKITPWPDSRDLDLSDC

[3] = biological target: T2, Cannabinoid receptor 2; experiment: Antagonist activity at human CB2 receptor expressed in CHO cell membrane assessed as stimulation of [35S]GTPgammaS binding at 10 uM by liquid scintillation spectrophotometry; type: functional, cell membranes; parameters: scale not given: the % may be the effect or the level left
In short: (§2)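 CHO cell membranes expressing hCB2, 25 or 50 µg protein, incubated in triplicate with 0.1 nM [35S]GTPγS. Buffer: 20 mM HEPES, 100 mM NaCl, 10 mM MgCl2, 0.05% BSA, 20 units/L adenosine deaminase. Reaction 30 min at 30 °C, stopped by filtration on GF/B with ice-cold washes, counted by liquid scintillation. Nonspecific binding set with 10 μM unlabelled GTPγS.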

[4] = biological target: T2, Cannabinoid receptor 2; experiment: Displacement of [3H]-CP55940 from human CB2 receptor expressed in CHO cells incubated for 90 mins by liquid scintillation spectrophotometry relative to control; type: cell-based; in short: as §1
[5] = biological target: T1, Cannabinoid receptor 1; experiment: Binding affinity to human CB1 receptor assessed as free binding energy; type: cell-based; conditions: CHO, filed as antagonist
[6] = biological target: T2, Cannabinoid receptor 2; experiment: Binding affinity to human CB2 receptor assessed as free binding energy; type: cell-based; conditions: CHO, filed as antagonist
[7] = biological target: T2, Cannabinoid receptor 2; experiment: Antagonist activity at human CB2 receptor expressed in CHO cell membrane assessed as reduction in CP55940-induced [35S]GTPgammaS binding by liquid scintillation spectrophotometry; type: functional, cell membranes; in short: as §2
[8] = biological target: T1, Cannabinoid receptor 1; experiment: Displacement of [3H]-CP55940 from human CB1 receptor expressed in CHO cells incubated for 90 mins by liquid scintillation spectrophotometry relative to control; type: cell-based; in short: as §1
[9] = system: CHO; experiment: Selectivity index, ratio of Ki for human CB1 receptor expressed in CHO cells to Ki for human CB2 receptor expressed in CHO cells; type: cell-based

Q: How did the Activity ([1]; filed as antagonist) turn out when CC1(C)Cc2ccc(C(=O)c3cn(Cc4ccc(F)cc4)c4ccccc34)cc2C1 was run?
A: Its Activity is 88%.

Q: What about the Activity ([2]; filed as antagonist) of the same molecule?
A: Its Activity is 92.3%.

Q: And the Activity ([3]; filed as antagonist)?
A: Its Activity is 90%.

Q: For CCCCCn1cc(C(=O)c2ccc3c(c2)CC(C)(C)C3)c2ccccc21, which Ki [4] is on record?
A: Its Ki is 4.9 nM.

Q: What about the deltaG [5] of the same molecule?
A: The deltaG was -10.2 kcal/mol.

Q: And the Activity ([1]; filed as antagonist)?
A: Its Activity is 93.4%.

Q: And the deltaG [6]?
A: The deltaG was -11.5 kcal/mol.

Q: And the Activity ([2]; filed as antagonist)?
A: Its Activity is 99.8%.

Q: What about the IC50 [7] of the same molecule?
A: The IC50 was 1800 nM.

Q: What about the Kb ([7]; filed as antagonist) of the same molecule?
A: Its Kb is 9.7 nM.

Q: What about the Activity ([3]; filed as antagonist) of the same molecule?
A: The Activity was 108%.

Q: And the Ki [8]?
A: Its Ki is 38.8 nM.

Q: What about the Selectivity Index [9] of the same molecule?
A: The Selectivity Index was 7.9.

Q: What does the source list for CC/C=C\Cn1cc(C(=O)c2ccc3c(c2)CC(C)(C)C3)c2ccccc21?
A: Activity ([1]; filed as antagonist): 60.7%; Activity ([2]; filed as antagonist): 86.4%; Activity ([3]; filed as antagonist): 106%

Q: What does the source list for CCCCCCn1cc(C(=O)c2ccc3c(c2)CC(C)(C)C3)c2ccccc21?
A: Activity ([1]; filed as antagonist): 79.1%; Activity ([2]; filed as antagonist): 83.6%; Activity ([3]; filed as antagonist): 102%

Q: For CCCCCCn1c(C)c(C(=O)c2ccc3c(c2)CC(C)(C)C3)c2ccccc21, which Activity [1] is on record?
A: The Activity was 26.2%.

Q: And the Activity ([2]; filed as antagonist)?
A: The Activity was 55%.

Q: How did the Ki [4] turn out when CCCCCn1cc(C(=O)c2cccc3ccccc23)c2ccccc21 was run?
A: Its Ki is 2.94 nM.

Q: What about the Ki [8] of the same molecule?
A: The Ki was 9 nM.

Q: And the Selectivity Index [9]?
A: Its Selectivity Index is 3.1.

Q: Which Activity [1] does the source give for CC/C=C\Cn1c(C)c(C(=O)c2ccc3c(c2)CC(C)(C)C3)c2ccccc21 here?
A: The Activity was 43%.

Q: What about the Activity ([2]; filed as antagonist) of the same molecule?
A: Its Activity is 82.9%.

Q: For CCCCCn1cc(C(=O)c2cccc3c2CC(C)(C)C3)c2ccccc21, which Ki [4] is on record?
A: The Ki was 1.36 nM.

Q: And the deltaG [5]?
A: The deltaG was -12.1 kcal/mol.

Q: And the Activity ([1]; filed as antagonist)?
A: Its Activity is 85.7%.

Q: What about the deltaG [6] of the same molecule?
A: Its deltaG is -12.2 kcal/mol.

Q: And the Activity ([2]; filed as antagonist)?
A: Its Activity is 94.1%.

Q: And the Activity ([3]; filed as antagonist)?
A: Its Activity is 134%.

Q: And the Ki [8]?
A: The Ki was 1.46 nM.

Q: And the Selectivity Index [9]?
A: The Selectivity Index was 1.1.

Q: Cn1cc(C(=O)c2ccc3c(c2)CC(C)(C)C3)c2ccccc21 was tested. Which Activity [1] did it give?
A: The Activity was 10.8%.

Q: And the Activity [2]?
A: The Activity was 23.9%.

Q: What does the source list for C=CCCCn1cc(C(=O)c2ccc3c(c2)CC(C)(C)C3)c2ccccc21?
A: Ki [4]: 15.6 nM; deltaG [5]: -9.36 °C; Activity ([1]; filed as antagonist): 80%; deltaG [6]: -10.7; Activity ([2]; filed as antagonist): 95.2%; Activity ([3]; filed as antagonist): 92%; Ki [8]: 152 nM

Q: CCC#CCn1c(C)c(C(=O)c2ccc3c(c2)CC(C)(C)C3)c2ccccc21 was tested. Which Activity [1] did it give?
A: Its Activity is 16.4%.

Q: And the Activity [2]?
A: The Activity was 30.2%.

Q: What does the source list for C=CCCCn1c(C)c(C(=O)c2ccc3c(c2)CC(C)(C)C3)c2ccccc21?
A: Activity [1]: 38.6%; Activity ([2]; filed as antagonist): 86.4%

Q: With CCC#CCn1cc(C(=O)c2ccc3c(c2)CC(C)(C)C3)c2ccccc21 as the molecule, how does the Activity ([1]; filed as antagonist) read?
A: The Activity was 55.6%.

Q: And the Activity ([2]; filed as antagonist)?
A: Its Activity is 65.9%.

Q: What does the source list for Cc1c(C(=O)c2ccc3c(c2)CC(C)(C)C3)c2ccccc2n1Cc1ccc(F)cc1?
A: Activity [1]: 38.4%; Activity [2]: 48.8%

Q: How did the Activity ([1]; filed as antagonist) turn out when CC1(C)Cc2ccc(C(=O)c3cn(Cc4ccccc4)c4ccccc34)cc2C1 was run?
A: Its Activity is 69.2%.

Q: And the Activity ([2]; filed as antagonist)?
A: Its Activity is 84.6%.

Q: And the Activity ([3]; filed as antagonist)?
A: The Activity was 87%.

Q: Which results are given for CC/C=C/Cn1c(C)c(C(=O)c2ccc3c(c2)CC(C)(C)C3)c2ccccc21?
A: Activity [1]: 35.1%; Activity ([2]; filed as antagonist): 73.7%

Q: CC/C=C/Cn1cc(C(=O)c2ccc3c(c2)CC(C)(C)C3)c2ccccc21 was tested. Which Activity ([1]; filed as antagonist) did it give?
A: Its Activity is 84.2%.

Q: And the Activity ([2]; filed as antagonist)?
A: The Activity was 86.9%.

Q: And the Activity ([3]; filed as antagonist)?
A: Its Activity is 81%.

Q: For C#CCn1cc(C(=O)c2ccc3c(c2)CC(C)(C)C3)c2ccccc21, which Activity [1] is on record?
A: The Activity was 33.4%.

Q: What about the Activity ([2]; filed as antagonist) of the same molecule?
A: Its Activity is 56%.

Q: Which results are given for Cc1c(C(=O)c2ccc3c(c2)CC(C)(C)C3)c2ccccc2n1Cc1ccccc1?
A: Activity [1]: 18.1%; Activity ([2]; filed as antagonist): 51.2%

Q: What does the source list for CCCn1c(C)c(C(=O)c2ccc3c(c2)CC(C)(C)C3)c2ccccc21?
A: Activity [1]: 44.4%; Activity ([2]; filed as antagonist): 73.9%

Q: Which results are given for CC1(C)Cc2ccc(C(=O)c3c[nH]c4ccccc34)cc2C1?
A: Activity [1]: 9.4%; Activity [2]: 22.2%

Q: With CCCCCn1c(C)c(C(=O)c2ccc3c(c2)CC(C)(C)C3)c2ccccc21 as the molecule, how does the Activity ([1]; filed as antagonist) read?
A: The Activity was 53.8%.

Q: What about the Activity ([2]; filed as antagonist) of the same molecule?
A: The Activity was 83.6%.

Q: CCCn1cc(C(=O)c2ccc3c(c2)CC(C)(C)C3)c2ccccc21 was tested. Which Ki [4] did it give?
A: Its Ki is 130 nM.

Q: What about the deltaG [5] of the same molecule?
A: The deltaG was -7.68 kcal/mol.

Q: And the Activity [1]?
A: Its Activity is 47.4%.

Q: And the deltaG [6]?
A: Its deltaG is -9.45 kcal/mol.

Q: And the Activity ([2]; filed as antagonist)?
A: Its Activity is 90.5%.

Q: And the Activity ([3]; filed as antagonist)?
A: The Activity was 99%.

Q: What about the Ki [8] of the same molecule?
A: The Ki was 2560 nM.

Q: And the Selectivity Index [9]?
A: Its Selectivity Index is 19.7.

Q: For CCCCn1cc(C(=O)c2ccc3c(c2)CC(C)(C)C3)c2ccccc21, which Activity ([1]; filed as antagonist) is on record?
A: Its Activity is 82.7%.

Q: What about the Activity ([2]; filed as antagonist) of the same molecule?
A: The Activity was 92.9%.

Q: And the Activity ([3]; filed as antagonist)?
A: The Activity was 102%.

Q: Which Ki [4] does the source give for C#CCCCn1cc(C(=O)c2ccc3c(c2)CC(C)(C)C3)c2ccccc21 here?
A: The Ki was 24 nM.

Q: And the deltaG [5]?
A: Its deltaG is -8.91 °C.

Q: What about the Activity ([1]; filed as antagonist) of the same molecule?
A: The Activity was 71%.

Q: What about the deltaG [6] of the same molecule?
A: The deltaG was -10.5.

Q: And the Activity ([2]; filed as antagonist)?
A: Its Activity is 92.8%.

Q: And the Activity ([3]; filed as antagonist)?
A: Its Activity is 96%.

Q: What about the Ki [8] of the same molecule?
A: Its Ki is 325 nM.

Q: With C#CCn1c(C)c(C(=O)c2ccc3c(c2)CC(C)(C)C3)c2ccccc21 as the molecule, how does the Activity ([1]; filed as antagonist) read?
A: The Activity was 51.9%.

Q: What about the Activity ([2]; filed as antagonist) of the same molecule?
A: The Activity was 63%.

Q: Which Activity [3] does the source give for COc1ccc(C(=O)c2c(C)n(CCN3CCOCC3)c3cc(I)ccc23)cc1 here?
A: The Activity was 67%.

Q: How did the Activity ([1]; filed as antagonist) turn out when CC(C)Cn1cc(C(=O)c2ccc3c(c2)CC(C)(C)C3)c2ccccc21 was run?
A: The Activity was 422%.

Q: What about the Activity ([2]; filed as antagonist) of the same molecule?
A: The Activity was 83.1%.

Q: With C=CCn1cc(C(=O)c2ccc3c(c2)CC(C)(C)C3)c2ccccc21 as the molecule, how does the Activity [1] read?
A: The Activity was 16%.

Q: What about the Activity ([2]; filed as antagonist) of the same molecule?
A: The Activity was 60.6%.

Q: With CCCCn1c(C)c(C(=O)c2ccc3c(c2)CC(C)(C)C3)c2ccccc21 as the molecule, how does the Activity [1] read?
A: Its Activity is 43.5%.

Q: What about the Activity ([2]; filed as antagonist) of the same molecule?
A: The Activity was 85.4%.

Q: Which results are given for C#CCCCn1c(C)c(C(=O)c2ccc3c(c2)CC(C)(C)C3)c2ccccc21?
A: Ki [4]: 62.5 nM; deltaG [5]: -7.85 °C; Activity [1]: 41.9%; deltaG [6]: -9.89; Activity ([2]; filed as antagonist): 93.1%; Activity ([3]; filed as antagonist): 121%; Ki [8]: 1900 nM

Q: With CCOC(=O)Cn1cc(C(=O)c2ccc3c(c2)CC(C)(C)C3)c2ccccc21 as the molecule, how does the Activity [1] read?
A: The Activity was 19.4%.

Q: What about the Activity [2] of the same molecule?
A: The Activity was 18%.
